In ChEMBL document CHEMBL1833861 (J Med Chem, 2011):
Calls of active or inactive are those of the source. The calls are words filed in the database; no cut-off is given here.

Tests used:
[1] = target: T1, Neuronal acetylcholine receptor; alpha4/beta2 (Homo sapiens, UniProt P17787+P43681); assay: Agonist activity at human alpha4beta2 nAChR expressed in human SH-EP1 cells assessed as increase of carbamylcholine-induced 86Rb+ ion efflux by liquid scintillation counting relative to carbamylcholine; type: functional, cell-based
T1 sequence (P17787 whole entry): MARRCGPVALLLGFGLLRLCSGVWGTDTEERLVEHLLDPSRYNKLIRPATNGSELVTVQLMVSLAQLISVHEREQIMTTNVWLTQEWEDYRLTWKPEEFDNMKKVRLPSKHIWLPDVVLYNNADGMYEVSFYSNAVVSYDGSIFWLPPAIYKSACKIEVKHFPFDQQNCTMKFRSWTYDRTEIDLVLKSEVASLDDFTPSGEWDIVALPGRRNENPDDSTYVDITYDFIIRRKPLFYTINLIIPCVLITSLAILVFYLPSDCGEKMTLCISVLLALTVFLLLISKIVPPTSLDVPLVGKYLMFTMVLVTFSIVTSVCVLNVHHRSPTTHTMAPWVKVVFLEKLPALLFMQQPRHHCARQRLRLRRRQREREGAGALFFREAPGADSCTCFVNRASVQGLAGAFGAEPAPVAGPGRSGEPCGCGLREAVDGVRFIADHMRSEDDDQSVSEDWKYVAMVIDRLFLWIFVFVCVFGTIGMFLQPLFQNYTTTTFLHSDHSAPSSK
T1 sequence (P43681 whole entry): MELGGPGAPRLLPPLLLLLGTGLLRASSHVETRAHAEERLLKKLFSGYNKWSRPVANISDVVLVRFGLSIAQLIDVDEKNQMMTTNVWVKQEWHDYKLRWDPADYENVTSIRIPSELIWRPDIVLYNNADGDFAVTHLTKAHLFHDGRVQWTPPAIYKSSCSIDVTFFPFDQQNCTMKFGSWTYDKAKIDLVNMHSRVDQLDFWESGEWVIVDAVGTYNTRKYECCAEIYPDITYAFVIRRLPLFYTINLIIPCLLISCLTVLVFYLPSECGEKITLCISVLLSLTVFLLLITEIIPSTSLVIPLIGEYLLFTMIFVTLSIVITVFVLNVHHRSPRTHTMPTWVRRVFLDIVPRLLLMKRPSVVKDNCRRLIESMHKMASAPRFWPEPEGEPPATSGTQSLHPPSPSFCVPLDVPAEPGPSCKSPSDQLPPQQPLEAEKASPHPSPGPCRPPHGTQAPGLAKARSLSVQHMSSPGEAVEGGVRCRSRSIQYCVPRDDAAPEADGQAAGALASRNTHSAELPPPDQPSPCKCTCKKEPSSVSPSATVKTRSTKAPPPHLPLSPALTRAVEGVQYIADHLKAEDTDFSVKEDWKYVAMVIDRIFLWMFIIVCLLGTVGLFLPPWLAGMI

[2] = target: T1, Neuronal acetylcholine receptor; alpha4/beta2; assay: Agonist activity at human alpha4beta2 nAChR expressed in human SH-EP1 cells assessed as increase of carbamylcholine-induced 86Rb+ ion efflux by liquid scintillation counting; type: functional, cell-based
Rattus norvegicus = organism: Rattus norvegicus; assay: Selectivity ratio of Ki for rat alpha4beta2 nAChR over Ki for rat alpha3beta4 nAChR
[3] = target: Neuronal acetylcholine receptor; alpha4/beta4 (Rattus norvegicus, UniProt P09483+P12392); assay: Displacement of [3H]epibatidine from rat alpha4beta4 nAChR receptor; type: protein-complex assay
[4] = target: T2, Neuronal acetylcholine receptor; alpha4/beta2 (Rattus norvegicus, UniProt P09483+P12390); assay: Displacement of [3H]epibatidine from rat alpha4beta2 nAChR receptor; type: protein-complex assay
T2 sequence (P09483 whole entry): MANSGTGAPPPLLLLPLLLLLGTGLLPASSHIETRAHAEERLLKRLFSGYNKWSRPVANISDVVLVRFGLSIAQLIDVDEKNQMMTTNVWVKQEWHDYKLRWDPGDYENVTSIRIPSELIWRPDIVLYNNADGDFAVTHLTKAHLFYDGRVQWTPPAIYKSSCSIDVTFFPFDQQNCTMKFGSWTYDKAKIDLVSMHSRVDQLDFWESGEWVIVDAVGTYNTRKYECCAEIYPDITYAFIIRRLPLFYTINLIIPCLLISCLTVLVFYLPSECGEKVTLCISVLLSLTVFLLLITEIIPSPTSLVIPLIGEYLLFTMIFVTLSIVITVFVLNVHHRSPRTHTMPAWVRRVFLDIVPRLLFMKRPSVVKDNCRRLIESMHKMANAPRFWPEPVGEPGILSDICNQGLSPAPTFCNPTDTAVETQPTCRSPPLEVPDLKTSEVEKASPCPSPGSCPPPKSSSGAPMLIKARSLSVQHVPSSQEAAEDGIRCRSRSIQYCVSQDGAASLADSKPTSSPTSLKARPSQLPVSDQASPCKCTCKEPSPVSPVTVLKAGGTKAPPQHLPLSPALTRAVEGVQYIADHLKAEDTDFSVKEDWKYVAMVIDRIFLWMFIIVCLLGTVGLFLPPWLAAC
T2 sequence (P12390 whole entry): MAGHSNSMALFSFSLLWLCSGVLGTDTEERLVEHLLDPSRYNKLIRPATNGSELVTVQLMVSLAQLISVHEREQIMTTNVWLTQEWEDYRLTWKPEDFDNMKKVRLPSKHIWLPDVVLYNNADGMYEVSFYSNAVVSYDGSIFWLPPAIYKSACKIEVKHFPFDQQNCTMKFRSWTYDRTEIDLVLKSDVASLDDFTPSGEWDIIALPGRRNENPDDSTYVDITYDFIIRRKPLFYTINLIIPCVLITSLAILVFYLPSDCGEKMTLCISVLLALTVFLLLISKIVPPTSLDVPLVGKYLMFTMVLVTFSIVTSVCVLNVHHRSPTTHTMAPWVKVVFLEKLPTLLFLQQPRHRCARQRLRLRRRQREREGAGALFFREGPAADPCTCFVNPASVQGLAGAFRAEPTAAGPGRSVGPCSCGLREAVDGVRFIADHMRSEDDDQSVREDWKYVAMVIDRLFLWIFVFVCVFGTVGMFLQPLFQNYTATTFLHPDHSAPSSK

[5] = target: Neuronal acetylcholine receptor; alpha3/beta4 (Rattus norvegicus, UniProt P04757+P12392); assay: Displacement of [3H]epibatidine from rat alpha3beta4 nAChR receptor; type: protein-complex assay
[6] = target: Neuronal acetylcholine receptor; alpha2/beta4 (Rattus norvegicus, UniProt P12389+P12392); assay: Displacement of [3H]epibatidine from rat alpha2beta4 receptor; type: protein-complex assay
Neuronal acetylcholine receptor; alpha2/beta4, sequence (P12389 whole entry): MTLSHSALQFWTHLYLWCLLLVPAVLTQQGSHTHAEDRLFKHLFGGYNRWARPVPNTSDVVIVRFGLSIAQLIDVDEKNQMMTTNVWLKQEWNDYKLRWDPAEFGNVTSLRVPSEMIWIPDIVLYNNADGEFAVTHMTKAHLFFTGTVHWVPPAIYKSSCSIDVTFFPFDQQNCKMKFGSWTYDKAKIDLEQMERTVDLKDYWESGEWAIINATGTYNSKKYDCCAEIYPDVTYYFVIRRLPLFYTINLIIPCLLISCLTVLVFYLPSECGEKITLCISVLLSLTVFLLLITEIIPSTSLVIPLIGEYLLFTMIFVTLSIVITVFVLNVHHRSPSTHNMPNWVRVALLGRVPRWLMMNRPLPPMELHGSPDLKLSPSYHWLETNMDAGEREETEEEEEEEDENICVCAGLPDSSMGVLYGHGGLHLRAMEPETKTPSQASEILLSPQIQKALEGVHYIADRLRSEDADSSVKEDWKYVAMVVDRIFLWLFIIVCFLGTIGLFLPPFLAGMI
Neuronal acetylcholine receptor; alpha2/beta4, sequence (P12392 whole entry): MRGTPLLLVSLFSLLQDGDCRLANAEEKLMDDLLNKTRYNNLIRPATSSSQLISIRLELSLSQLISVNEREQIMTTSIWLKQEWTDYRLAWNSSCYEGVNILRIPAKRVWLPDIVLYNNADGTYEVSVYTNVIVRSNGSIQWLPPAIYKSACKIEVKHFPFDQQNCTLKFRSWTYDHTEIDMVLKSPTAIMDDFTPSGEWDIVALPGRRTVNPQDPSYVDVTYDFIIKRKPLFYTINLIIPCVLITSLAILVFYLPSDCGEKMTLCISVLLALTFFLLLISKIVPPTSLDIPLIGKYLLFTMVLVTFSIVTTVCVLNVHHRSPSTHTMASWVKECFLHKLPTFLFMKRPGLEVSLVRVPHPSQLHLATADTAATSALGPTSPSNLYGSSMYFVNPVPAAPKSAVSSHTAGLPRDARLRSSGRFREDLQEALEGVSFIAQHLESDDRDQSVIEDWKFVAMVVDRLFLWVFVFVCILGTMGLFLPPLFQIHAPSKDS

[7] = target: Neuronal acetylcholine receptor; alpha3/beta2 (Rattus norvegicus, UniProt P04757+P12390); assay: Displacement of [3H]epibatidine from rat alpha3beta2 receptor; type: protein-complex assay
[8] = target: Neuronal acetylcholine receptor; alpha2/beta2 (Rattus norvegicus, UniProt P12389+P12390); assay: Displacement of [3H]epibatidine from rat alpha2beta2 receptor; type: protein-complex assay
Neuronal acetylcholine receptor; alpha2/beta2, sequence (P12389 whole entry): as the sequence (P12389 whole entry) above
Neuronal acetylcholine receptor; alpha2/beta2, sequence (P12390 whole entry): as the sequence (P12390 whole entry) above

[9] = target: T1, Neuronal acetylcholine receptor; alpha4/beta2; assay: Antagonist activity at human alpha4beta2 nAChR expressed in SH-EP1 cells assessed as inhibition of carbamylcholine-induced 86Rb+ ion efflux by liquid scintillation counting; type: functional, cell-based
[10] = target: T1, Neuronal acetylcholine receptor; alpha4/beta2; assay: Antagonist activity at human alpha4beta2 nAChR expressed in SH-EP1 cells assessed as inhibition of carbamylcholine-induced 86Rb+ ion efflux by liquid scintillation counting relative to mecamylamine; type: functional, cell-based
Mus musculus [11] = assay: Antidepressant activity in BALB/cJ mouse assessed as decrease in immobility time at 30 mg/kg, ip after 30 mins by forced swim test; type: functional, organism-based; parameters: dose 30 mg/kg
Summary of the method: (§1)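 Male BALB/cJ mice, 8–10 weeks old; compound in injectable water given ip at 10 mL/kg. Sertraline (10 or 20 mg/kg) served as positive control. 30 min post-dose, each mouse placed in a glass cylinder with 12 cm of 23 ± 1 °C water; immobility (floating) timed over a 6 min trial. n = 10/group; ANOVA with post hoc test.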

[12] = target: T2, Neuronal acetylcholine receptor; alpha4/beta2; assay: Displacement of [3H]epibatidine from rat alpha4beta2 receptor expressed in HEK cells; type: cell-based, HEK293
Summary of the method: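 Competition binding of [3H]epibatidine to membrane fractions from HEK cells stably transfected with rat α4 and β2 subunits; Ki values for blockade of specific binding.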

[13] = Binding affinity to sigma2 receptor at 10 uM by radioligand displacement assay
[14] = target: Sigma non-opioid intracellular receptor 1 (Homo sapiens) (UniProt Q99720); assay: Binding affinity to sigma1 receptor at 10 uM by radioligand displacement assay
Sigma non-opioid intracellular receptor 1 (Homo sapiens), sequence (Q99720 whole entry): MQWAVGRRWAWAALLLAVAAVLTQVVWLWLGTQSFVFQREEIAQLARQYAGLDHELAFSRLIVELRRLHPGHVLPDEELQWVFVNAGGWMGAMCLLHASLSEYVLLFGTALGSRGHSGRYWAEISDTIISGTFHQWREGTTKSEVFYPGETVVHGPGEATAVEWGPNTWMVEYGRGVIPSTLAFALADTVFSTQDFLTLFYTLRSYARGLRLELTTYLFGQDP

[15] = target: Sodium-dependent serotonin transporter (Homo sapiens) (UniProt P31645); assay: Binding affinity to SERT at 10 uM by radioligand displacement assay
[16] = target: Sodium-dependent noradrenaline transporter (Homo sapiens) (UniProt P23975); assay: Binding affinity to NET at 10 uM by radioligand displacement assay
[17] = target: T3, Kappa-type opioid receptor (Homo sapiens, UniProt P41145); assay: Binding affinity to kappa opioid receptor at 10 uM by radioligand displacement assay
T3 sequence (P41145 whole entry): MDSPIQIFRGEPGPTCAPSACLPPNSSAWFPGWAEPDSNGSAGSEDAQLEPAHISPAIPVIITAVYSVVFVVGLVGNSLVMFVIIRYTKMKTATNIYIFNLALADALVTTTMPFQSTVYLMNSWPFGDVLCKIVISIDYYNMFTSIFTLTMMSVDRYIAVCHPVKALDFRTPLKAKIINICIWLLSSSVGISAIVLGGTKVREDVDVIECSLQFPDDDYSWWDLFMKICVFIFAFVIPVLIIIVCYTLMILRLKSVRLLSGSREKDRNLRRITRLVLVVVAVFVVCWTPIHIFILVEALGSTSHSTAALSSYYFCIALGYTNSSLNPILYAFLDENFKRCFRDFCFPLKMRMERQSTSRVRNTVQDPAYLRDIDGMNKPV

[18] = target: Delta-type opioid receptor (Homo sapiens) (UniProt P41143); assay: Binding affinity to delta opioid receptor at 10 uM by radioligand displacement assay
[19] = target: Muscarinic acetylcholine receptor M4 (Homo sapiens) (UniProt P08173); assay: Binding affinity to muscarinic M4 receptor at 10 uM by radioligand displacement assay
[20] = target: Muscarinic acetylcholine receptor M3 (Homo sapiens) (UniProt P20309); assay: Binding affinity to muscarinic M3 receptor at 10 uM by radioligand displacement assay
[21] = target: Muscarinic acetylcholine receptor M2 (Homo sapiens) (UniProt P08172); assay: Binding affinity to muscarinic M2 receptor at 10 uM by radioligand displacement assay
[22] = target: Muscarinic acetylcholine receptor M1 (Homo sapiens) (UniProt P11229); assay: Binding affinity to muscarinic M1 receptor at 10 uM by radioligand displacement assay
[23] = target: Histamine H4 receptor (Homo sapiens) (UniProt Q9H3N8); assay: Binding affinity to histamine H4 receptor at 10 uM by radioligand displacement assay
[24] = target: Histamine H3 receptor (Homo sapiens) (UniProt Q9Y5N1); assay: Binding affinity to histamine H3 receptor at 10 uM by radioligand displacement assay
[25] = target: Histamine H2 receptor (Homo sapiens) (UniProt P25021); assay: Binding affinity to histamine H2 receptor at 10 uM by radioligand displacement assay
[26] = target: Beta-2 adrenergic receptor (Homo sapiens) (UniProt P07550); assay: Binding affinity to beta2 adrenergic receptor at 10 uM by radioligand displacement assay
[27] = target: Beta-1 adrenergic receptor (Homo sapiens) (UniProt P08588); assay: Binding affinity to beta1 adrenergic receptor at 10 uM by radioligand displacement assay
[28] = target: Alpha-2C adrenergic receptor (Homo sapiens) (UniProt P18825); assay: Binding affinity to Alpha-2C adrenergic receptor at 10 uM by radioligand displacement assay
[29] = target: Alpha-2B adrenergic receptor (Homo sapiens) (UniProt P18089); assay: Binding affinity to alpha2B adrenergic receptor at 10 uM by radioligand displacement assay
[30] = target: Alpha-2A adrenergic receptor (Homo sapiens) (UniProt P08913); assay: Binding affinity to alpha2A adrenergic receptor at 10 uM by radioligand displacement assay
[31] = target: Alpha-1D adrenergic receptor (Homo sapiens) (UniProt P25100); assay: Binding affinity to Alpha-1D adrenergic receptor at 10 uM by radioligand displacement assay
[32] = target: Alpha-1B adrenergic receptor (Homo sapiens) (UniProt P35368); assay: Binding affinity to Alpha-1B adrenergic receptor at 10 uM by radioligand displacement assay
[33] = target: Alpha-1A adrenergic receptor (Homo sapiens) (UniProt P35348); assay: Binding affinity to alpha1A adrenergic receptor at 10 uM by radioligand displacement assay
[34] = Binding affinity to rat benzodiazepine receptor at 10 uM by radioligand displacement assay
[35] = target: D(1B) dopamine receptor (Homo sapiens) (UniProt P21918); assay: Binding affinity to dopamine D5 receptor at 10 uM by radioligand displacement assay
[36] = target: D(4) dopamine receptor (Homo sapiens) (UniProt P21917); assay: Binding affinity to dopamine D4 receptor at 10 uM by radioligand displacement assay
[37] = target: D(3) dopamine receptor (Homo sapiens) (UniProt P35462); assay: Binding affinity to dopamine D3 receptor at 10 uM by radioligand displacement assay
[38] = target: D(2) dopamine receptor (Homo sapiens) (UniProt P14416); assay: Binding affinity to dopamine D2 receptor at 10 uM by radioligand displacement assay
[39] = target: D(1A) dopamine receptor (Homo sapiens) (UniProt P21728); assay: Binding affinity to dopamine D1 receptor at 10 uM by radioligand displacement assay
[40] = Binding affinity to GABAA receptor at 10 uM by radioligand displacement assay
[41] = target: 5-hydroxytryptamine receptor 7 (Homo sapiens) (UniProt P34969); assay: Binding affinity to 5HT7 receptor at 10 uM by radioligand displacement assay
[42] = target: 5-hydroxytryptamine receptor 6 (Homo sapiens) (UniProt P50406); assay: Binding affinity to 5HT6 receptor at 10 uM by radioligand displacement assay
[43] = Binding affinity to 5HT3 receptor at 10 uM by radioligand displacement assay
[44] = target: 5-hydroxytryptamine receptor 2C (Homo sapiens) (UniProt P28335); assay: Binding affinity to 5HT2C receptor at 10 uM by radioligand displacement assay
[45] = target: 5-hydroxytryptamine receptor 2B (Homo sapiens) (UniProt P41595); assay: Binding affinity to 5HT2B receptor at 10 uM by radioligand displacement assay
[46] = target: 5-hydroxytryptamine receptor 2A (Homo sapiens) (UniProt P28223); assay: Binding affinity to 5HT2A receptor at 10 uM by radioligand displacement assay
[47] = target: 5-hydroxytryptamine receptor 1E (Homo sapiens) (UniProt P28566); assay: Binding affinity to 5HT1E receptor at 10 uM by radioligand displacement assay
[48] = target: 5-hydroxytryptamine receptor 1B (Homo sapiens) (UniProt P28222); assay: Binding affinity to 5HT1B receptor at 10 uM by radioligand displacement assay
[49] = target: 5-hydroxytryptamine receptor 1D (Homo sapiens) (UniProt P28221); assay: Binding affinity to 5HT1D receptor at 10 uM by radioligand displacement assay
[50] = target: 5-hydroxytryptamine receptor 1A (Homo sapiens) (UniProt P08908); assay: Binding affinity to 5HT1A receptor at 10 uM by radioligand displacement assay
[51] = target: T3, Kappa-type opioid receptor; assay: Binding affinity to kappa opioid receptor by radioligand displacement assay
Mus musculus [52] = assay: Antidepressant activity in BALB/cJ mouse assessed as decrease in immobility time at 1 mg/kg, ip after 30 mins by forced swim test; type: functional, organism-based; parameters: dose 1 mg/kg; summary of the method: as §1
Mus musculus [53] = assay: Antidepressant activity in BALB/cJ mouse assessed as decrease in immobility time at 3 mg/kg, ip after 30 mins by forced swim test; type: functional, organism-based; parameters: dose 3 mg/kg; summary of the method: as §1
[54] = target: Mu-type opioid receptor (Homo sapiens) (UniProt P35372); assay: Binding affinity to MOR at 10 uM by radioligand displacement assay
Mus musculus [55] = assay: Antidepressant activity in BALB/cJ mouse assessed as decrease in immobility time at 10 mg/kg, po after 30 mins by forced swim test; type: functional, organism-based; parameters: dose 10 mg/kg
Summary of the method: (§2)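 Male BALB/cJ mice, 8–10 weeks old, dosed by oral gavage with compound in injectable water (10 mL/kg). Sertraline served as positive control. Forced swim begins 30 min after dosing, in a cylinder with 12 cm of 23 ± 1 °C water; total immobility recorded over 6 min. ANOVA followed by Newman-Keuls post hoc test.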

Mus musculus [56] = assay: Antidepressant activity in BALB/cJ mouse assessed as decrease in immobility time at 1 mg/kg, po after 30 mins by forced swim test; type: functional, organism-based; parameters: dose 1 mg/kg; summary of the method: as §2
Mus musculus [57] = assay: Antidepressant activity in BALB/cJ mouse assessed as decrease in immobility time at 3 mg/kg, po after 30 mins by forced swim test; type: functional, organism-based; parameters: dose 3 mg/kg; summary of the method: as §2
Liver microsomes = assay: Metabolic stability in human liver microsomes at 1 uM; type: ADME, Microsome
Liver = assay: Metabolic stability in mouse liver microsomes at 1 uM; type: ADME, Microsome
Plasma = assay: Plasma protein binding in CD1 mouse at 10 uM; type: ADME, cell-free
[58] = Inhibition of cytochrome P450; type: ADME
Summary of the method: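 Inhibitory potential tested against nine different CYP450 enzymes.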

Compound: OCc1cc(-c2cncc(OC[C@@H]3CCN3)c2)on1
- Efficacy [1]: 13%
- EC50 [2]: 25 nM
- Ratio Ki (Rattus norvegicus): 20000
- Ki [3]: 81 nM
- Ki [4]: 0.31 nM
- Ki [5]: 6660 nM
- Ki [6]: 310 nM
- Ki [7]: 2.9 nM
- Ki [8]: 0.32 nM
- IC50 [9]: 16 nM
- Efficacy [10]: 66%
- Activity (Mus musculus [11]): Active
- Ki [12]: 0.31 nM

Compound: Cl.OCCCc1cc(-c2cncc(OC[C@@H]3CCN3)c2)on1
- Efficacy [1]: 13%
- EC50 [2]: 36 nM
- inhibition [13]: -4.3%
- inhibition [14]: 25.9%
- inhibition [15]: -0.6%
- inhibition [16]: 14.2%
- inhibition [17]: 20%
- inhibition [18]: 6.4%
- inhibition [19]: 2%
- inhibition [20]: -6.8%
- inhibition [21]: 11.4%
- inhibition [22]: 2%
- inhibition [23]: -4.4%
- inhibition [24]: 6.2%
- inhibition [25]: 42.6%
- inhibition [26]: -1%
- inhibition [27]: -3.2%
- inhibition [28]: 22%
- inhibition [29]: 10.8%
- inhibition [30]: -0.5%
- inhibition [31]: 2.9%
- inhibition [32]: -0.4%
- inhibition [33]: -9.5%
- inhibition [34]: 21.7%
- inhibition [35]: -1.8%
- inhibition [36]: 19.8%
- inhibition [37]: 15.3%
- inhibition [38]: 19.8%
- inhibition [39]: -3.3%
- inhibition [40]: 26.9%
- inhibition [41]: 16.2%
- inhibition [42]: 22.3%
- inhibition [43]: 18.8%
- inhibition [44]: 14.6%
- inhibition [45]: 17.7%
- inhibition [46]: 22.2%
- inhibition [47]: 4.1%
- inhibition [48]: -9.9%
- inhibition [49]: 7.1%
- inhibition [50]: 0.3%
- Ratio Ki (Rattus norvegicus): 15000
- Ki [51]: > 10000 nM
- Ki [3]: 182 nM
- Ki [4]: 0.67 nM
- Ki [5]: > 10000 nM
- Ki [6]: 1410 nM
- Ki [7]: 16 nM
- Ki [8]: 0.9 nM
- IC50 [9]: 61 nM
- Efficacy [10]: 68%
- Activity (Mus musculus [52]): inactive
- Activity (Mus musculus [53]): Active
- inhibition [54]: 14.2%
- Ki [12]: 0.67 nM
- Activity (Mus musculus [55]): Active
- Activity (Mus musculus [56]): inactive
- Activity (Mus musculus [57]): inactive
- Stability (Liver microsomes): Stable
- Stability (Liver): Stable
- PPB (Plasma): 26%
- inhibition (INH) [58]: Not Active
